The test system of experiment [1] is 661W. The experiment is described as follows: Cytoprotective activity in mouse 661W cells assessed as reduction in tBHP-induced ROS level at 20 to 50 uM after 2 hrs by […] fluorescent microscopic analysis. The class given is functional, cell-based. A digest of the protocol: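 661W cells seeded on coverslips for 18 h, then exposed 2 h to 55 μM tBHP with or without test agent or (+)-pentazocine. ROS are detected with CellROX green dye by epifluorescence, with DAPI marking nuclei. Fluorescence intensity is quantified as mean ± SD from three independent experiments, each run in duplicate.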

The subject of experiment [2] is 661W. Briefly: Cytoprotective activity in mouse 661W cells assessed as inhibition of t-BHP induced oxidative stress by measuring increase in cell viability at 50 to 100 uM after 24 hrs by MTT assay (Rvb < 50%). The class given is functional, cell-based. Background: Tetrazolium assays rely on reduction of a dye to a coloured formazan, in cell work by metabolically active cells.

In experiment [3] the target is T1, Sigma intracellular receptor 2 (Homo sapiens, UniProt Q5BJF2). The experiment is described as follows: Displacement of […] from human recombinant sigma2 receptor expressed in HEKT cells after 90 mins by microbeta scintillation counting method. The format is cell-based. A digest of the protocol:
(§1)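 Run by NIMH Psychoactive Drug Screening Program. Otherwise, competition binding curves are generated and pKi is taken from a sigmoidal curve fit. Data are either triplicate measurements within one experiment, with the error from the fit, or the mean of repeated experiments, each run in triplicate.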
In general terms: In a radioligand displacement assay an active substance lowers the binding of a labelled ligand.

In experiment [4] the target is T2, 5-hydroxytryptamine receptor 2B (Homo sapiens, UniProt P41595). Briefly: Displacement of [3H]-LSD from human recombinant 5-HT2B receptor stably expressed in HEK cells after 90 mins by microbeta scintillation counting method. The format is cell-based. Summed up: as §1
T2 sequence (P41595 whole entry): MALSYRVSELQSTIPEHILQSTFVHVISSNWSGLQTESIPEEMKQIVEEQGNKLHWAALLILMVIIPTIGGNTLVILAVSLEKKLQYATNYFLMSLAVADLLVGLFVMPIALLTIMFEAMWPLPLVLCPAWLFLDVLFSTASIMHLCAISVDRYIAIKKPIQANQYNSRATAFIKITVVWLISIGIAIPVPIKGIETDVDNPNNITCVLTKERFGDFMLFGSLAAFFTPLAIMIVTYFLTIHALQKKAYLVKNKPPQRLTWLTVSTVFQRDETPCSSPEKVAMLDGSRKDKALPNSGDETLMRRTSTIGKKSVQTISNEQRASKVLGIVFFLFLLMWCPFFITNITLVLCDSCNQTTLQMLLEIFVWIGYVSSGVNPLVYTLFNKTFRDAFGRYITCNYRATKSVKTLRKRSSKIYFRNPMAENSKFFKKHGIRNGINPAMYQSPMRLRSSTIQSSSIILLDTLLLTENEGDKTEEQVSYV
The target of experiment [5] is 5-hydroxytryptamine receptor 7 (Homo sapiens, UniProt P34969). Briefly: Displacement of [3H]-LSD from human recombinant 5-HT7 receptor expressed in stable HEK cells after 90 mins by microbeta scintillation counting method. The class given is cell-based. The note with it: read-out: pKi (converted). Summed up: as §1
Sequence of 5-hydroxytryptamine receptor 7 (P34969 whole entry): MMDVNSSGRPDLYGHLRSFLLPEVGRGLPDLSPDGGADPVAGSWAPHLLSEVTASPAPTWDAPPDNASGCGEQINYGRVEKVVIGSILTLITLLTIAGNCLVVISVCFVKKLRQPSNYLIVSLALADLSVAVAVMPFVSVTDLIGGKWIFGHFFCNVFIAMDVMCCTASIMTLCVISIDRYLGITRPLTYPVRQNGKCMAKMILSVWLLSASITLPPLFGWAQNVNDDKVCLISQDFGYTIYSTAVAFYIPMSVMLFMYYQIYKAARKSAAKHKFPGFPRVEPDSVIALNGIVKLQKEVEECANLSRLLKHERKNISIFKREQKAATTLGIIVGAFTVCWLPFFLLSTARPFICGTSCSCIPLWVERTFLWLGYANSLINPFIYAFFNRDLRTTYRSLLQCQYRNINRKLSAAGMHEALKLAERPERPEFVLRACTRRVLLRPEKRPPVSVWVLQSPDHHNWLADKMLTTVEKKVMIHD
Experiment [6] deals with Sigma non-opioid intracellular receptor 1 (Homo sapiens, UniProt Q99720). The experiment is described as follows: Displacement of [3H]-Pentazocine from human recombinant sigma1 receptor expressed in HEKT cells after 90 mins by microbeta scintillation counting method. The format is cell-based.
Sequence of Sigma non-opioid intracellular receptor 1 (Q99720 whole entry): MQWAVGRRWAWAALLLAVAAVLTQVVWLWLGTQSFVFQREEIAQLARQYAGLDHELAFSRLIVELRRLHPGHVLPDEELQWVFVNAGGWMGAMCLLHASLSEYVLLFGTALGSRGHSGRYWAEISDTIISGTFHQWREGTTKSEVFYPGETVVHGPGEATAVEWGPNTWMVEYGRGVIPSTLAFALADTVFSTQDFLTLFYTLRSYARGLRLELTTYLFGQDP
Experiment [7] deals with T3, 5-hydroxytryptamine receptor 1A (Homo sapiens, UniProt P08908).
T3 sequence (P08908 whole entry): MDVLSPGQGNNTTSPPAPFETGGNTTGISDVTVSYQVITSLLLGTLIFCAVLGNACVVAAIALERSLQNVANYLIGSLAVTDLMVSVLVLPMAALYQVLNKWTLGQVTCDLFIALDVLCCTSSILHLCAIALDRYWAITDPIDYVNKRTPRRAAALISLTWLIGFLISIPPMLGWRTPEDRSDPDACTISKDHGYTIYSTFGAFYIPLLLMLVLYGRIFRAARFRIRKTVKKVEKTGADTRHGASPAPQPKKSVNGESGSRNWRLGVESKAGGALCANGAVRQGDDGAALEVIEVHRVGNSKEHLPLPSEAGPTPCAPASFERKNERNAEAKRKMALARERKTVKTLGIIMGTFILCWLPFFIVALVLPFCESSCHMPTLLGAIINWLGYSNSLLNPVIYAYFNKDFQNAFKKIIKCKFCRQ
The experiment is described as follows: Displacement of [3H]-Way100635 from human recombinant 5-HT1A expressed in stable CHO cells after 90 mins by microbeta scintillation counting method. The format is cell-based. The note with it: read-out: pKi (converted). Summed up:
as §1

The target in experiment [8] is T2, 5-hydroxytryptamine receptor 2B. Briefly: Displacement of [3H]-LSD from human recombinant 5-HT2B receptor stably expressed in HEK cells at 10 uM after 90 mins by microbeta scintillation counting method relative to control. The class given is cell-based. A digest of the protocol: (§2)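 Radioligand binding run by the NIMH Psychoactive Drug Screening Program. […] Otherwise Ki comes from sigmoidal curve fits of triplicate measurements in a single experiment, or is averaged over repeated experiments each run in triplicate.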

Experiment [9] deals with T1, Sigma intracellular receptor 2. The experiment is described as follows: Displacement of […] from human recombinant sigma2 receptor expressed in HEKT cells at 10 uM after 90 mins by microbeta scintillation counting method relative to control. The format is cell-based. A digest of the protocol:
as §2

The species entered for experiment [10] is Homo sapiens. The experiment is described as follows: Selectivity index, ratio of Ki for human recombinant sigma2 receptor to Ki for human recombinant sigma1 receptor. A digest of the protocol: (§3)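 Both Ki values in each ratio come from NIMH Psychoactive Drug Screening Program radioligand binding. […] Other targets were given full binding curves, measured in triplicate, and Ki was taken from a sigmoidal curve fit. Some values were repeated in duplicate or triplicate independent experiments.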

The species named for experiment [11] is Homo sapiens. Briefly: Selectivity index, ratio of Ki for human recombinant 5-HT2B receptor to Ki for human recombinant sigma1 receptor.
Experiment [12] is filed under the species Homo sapiens. Briefly: Selectivity index, ratio of Ki for human recombinant sigma2 receptor to Ki for human recombinant 5-HT2B receptor. A digest of the protocol:
as §3

Calls of active or inactive are those of the source. No cut-off for these calls is given here.

As usually defined, the inhibition is the percentage by which the read-out fell short of the control.

T1 sequence (Q5BJF2 whole entry): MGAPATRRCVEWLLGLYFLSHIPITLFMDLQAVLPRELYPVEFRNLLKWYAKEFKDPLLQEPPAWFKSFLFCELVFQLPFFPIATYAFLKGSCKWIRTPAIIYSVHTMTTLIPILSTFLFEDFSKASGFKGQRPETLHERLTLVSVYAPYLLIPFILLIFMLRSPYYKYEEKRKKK

In the case of `CC(C)=CCN1CC[C@]2(C)c3cc(O)ccc3C[C@H]1[C@H]2C`, the inhibition entry in the experiment with 661W [1] was “Active”. For the same molecule, the result with 661W [2] was Active.
As for `C[C@@]12COc3c(-c4ccccc4)cccc3[C@@H]1CCN2` (racemic), the Ki was 126 nM in experiment [3]; 158 nM in [4] (read-out: pKi (converted)); 23.4 nM in experiment [5]; 39.8 nM in experiment [6] (read-out: pKi (converted)); 200 nM in [7].
In the case of `CC(=O)N1CC[C@H]2c3cccc(-c4ccccc4)c3OC[C@]21C` (racemic), the Ki in experiment [3] is 1260 nM; in experiment [4] (read-out: pKi (converted)), 501 nM.
On to `CC(=O)N1CC[C@H]2c3ccccc3N(c3ccccc3)C[C@]21C` (racemic), for which the values for the Ki in [3] and in [4] (read-out: pKi (converted)) were 1260 nM and above 10000 nM, respectively. Moreover, the inhibition in experiment [8] was below 50%.
Regarding `Cc1cc(C)c2c(c1)OC[C@@]1(C)NCC[C@@H]21` (racemic), the Ki in experiment [3] was 316 nM; in [4] (read-out: pKi (converted)), 79.4 nM; in experiment [5], 1260 nM; in [6] (read-out: pKi (converted)), 63.1 nM.
As to `CC[C@H]1c2cc(OC)ccc2OC[C@@]1(C)N` (racemic), the Ki was above 10000 nM in [3], 251 nM in [4] (read-out: pKi (converted)), 398 nM in [6] (read-out: pKi (converted)) and 2510 nM in [7]. For the same molecule, the inhibition in [9] was below 50%.
On to `CN1CC[C@H]2c3ccccc3N(c3ccccc3)C[C@]21C` (racemic), for which the Ki in [3] was 158 nM; in [4] (read-out: pKi (converted)), 200 nM; in experiment [5], 2.69 nM; in experiment [6] (read-out: pKi (converted)), 162 nM; in experiment [7] it was 200 nM.
`C[C@@]12COc3c(Br)cccc3[C@@H]1CCN2` (racemic): the Ki in experiment [3] is 631 nM; in experiment [4] (read-out: pKi (converted)) it was 20 nM; in experiment [5] it was 398 nM; in experiment [6] (read-out: pKi (converted)) it was 501 nM; in experiment [7], 1000 nM.
For the molecule `CC(=O)N1CC[C@H]2c3ccc(O)cc3OC[C@]21C` (racemic), the Ki in [3], in experiment [4] (read-out: pKi (converted)) and in experiment [6] (read-out: pKi (converted)) was above 10000 nM throughout. Also, the inhibition in experiment [8] and in experiment [9] was below 50% in each case.
With `CN1CC[C@H]2c3cccc(-c4ccccc4)c3OC[C@]21C` (racemic), the Ki in experiment [3] is 316 nM; in experiment [4] (read-out: pKi (converted)), 251 nM; in [5], 20 nM; in experiment [6] (read-out: pKi (converted)), 50.1 nM; in [7], 200 nM.
On to `Cc1ccc(N2C[C@@]3(C)NCC[C@H]3c3cc(C)ccc32)cc1` (racemic), for which the Ki in [3] was 316 nM; in experiment [4] (read-out: pKi (converted)), 316 nM; in [5], 200 nM; in [6] (read-out: pKi (converted)), 251 nM.
Consider `CC[C@H]1c2c(ccc3ccccc23)OC[C@@]1(C)N` (racemic), for which the Ki in experiment [3] is 2000 nM; in experiment [4] (read-out: Ki), 20 nM; in experiment [5], 692 nM; in [6] (read-out: pKi (converted)), 1000 nM; in [7], 316 nM.
Take `CC[C@H]1c2cc(-c3ccccc3)ccc2OC[C@@]1(C)N` (racemic): the Ki was 316 nM in experiment [3], 126 nM in experiment [4] (read-out: pKi (converted)), 16 nM in [6] (read-out: Ki) and 2000 nM in experiment [7]. Besides, the Ratio Ki in the experiment filed under Homo sapiens [10] is above 200; in the experiment filed under Homo sapiens [11], 10.
Regarding `C[C@@]12COc3cc(O)ccc3[C@@H]1CCN2` (racemic), the Ki was 1000 nM in experiment [3], above 10000 nM in experiment [4] (read-out: pKi (converted)) and above 10000 nM in experiment [6] (read-out: pKi (converted)). Moreover, the inhibition in experiment [8] is below 50%.
For the molecule `COc1ccc2c(c1)[C@@H]1CCN[C@]1(C)CO2` (racemic), the Ki in experiment [3] is 3160 nM; in experiment [4] (read-out: pKi (converted)) it was 631 nM; in [5], 200 nM; in experiment [6] (read-out: pKi (converted)), 126 nM.
For `CN1CC[C@H]2c3ccc(O)cc3OC[C@]21C` (racemic), the Ki is 3980 nM in [3], 1000 nM in [4] (read-out: pKi (converted)) and 50.1 nM in experiment [6] (read-out: pKi (converted)).
Turning to `CC[C@H]1c2ccc(O)cc2OC[C@@]1(C)N` (racemic), the Ki in experiment [3], in [4] (read-out: pKi (converted)) and in experiment [6] (read-out: pKi (converted)) was above 10000 nM in each case. Moreover, the inhibition in experiment [8] and in experiment [9] was below 50% each time.
Regarding `CC[C@H]1c2ccc3ccccc3c2OC[C@@]1(C)N` (racemic), the Ki is 316 nM in experiment [3]; 3.5 nM in [4] (read-out: Ki); 1000 nM in experiment [5]; 3160 nM in [6] (read-out: pKi (converted)); 2510 nM in experiment [7]. For the same molecule, the Ratio Ki in the experiment filed under Homo sapiens [12] was 150.
Consider `C[C@@]12COc3cc(OCc4ccccc4)ccc3[C@@H]1CCN2` (racemic), for which the results for the Ki in experiment [3], in experiment [4] (read-out: pKi (converted)) and in experiment [6] (read-out: pKi (converted)) were 100 nM, 126 nM and 7.94 nM, respectively.
`C[C@@]12COc3ccc(-c4ccccc4)cc3[C@@H]1CCN2` (racemic): the Ki was 79.4 nM in experiment [3], 251 nM in experiment [4] (read-out: pKi (converted)), 1000 nM in experiment [5] and 12.6 nM in experiment [6] (read-out: pKi (converted)).
Take `C[C@@]12CN(c3ccc(Br)cc3)c3ccc(Br)cc3[C@@H]1CCN2` (racemic): the Ki in [3] was 79.4 nM; in [4] (read-out: pKi (converted)), 316 nM; in [5] it was 200 nM; in experiment [6] (read-out: pKi (converted)), 158 nM.

The record behind these values is ChEMBL document CHEMBL4304834, “3-Amino-chromanes and Tetrahydroquinolines as Selective 5-HT2B, 5-HT7, or σ1 Receptor Ligands” (ACS Med Chem Lett, 2019).
